Measurements taken from ChEMBL document CHEMBL2169850, “3,6-bis(3-alkylguanidino)acridines as DNA-intercalating antitumor agents” (Eur J Med Chem, 2012).
The source made the active and inactive calls. The rule behind the calls is not given here.

Key:
[1] = molecular target: T1, DNA topoisomerase 1 (Homo sapiens) (UniProt P11387); experiment: Inhibition of human topoisomerase 1 assessed as reduction in pBR322 DNA relaxation of relaxation at 5 uM by DNA unwinding assay
T1 sequence (whole entry): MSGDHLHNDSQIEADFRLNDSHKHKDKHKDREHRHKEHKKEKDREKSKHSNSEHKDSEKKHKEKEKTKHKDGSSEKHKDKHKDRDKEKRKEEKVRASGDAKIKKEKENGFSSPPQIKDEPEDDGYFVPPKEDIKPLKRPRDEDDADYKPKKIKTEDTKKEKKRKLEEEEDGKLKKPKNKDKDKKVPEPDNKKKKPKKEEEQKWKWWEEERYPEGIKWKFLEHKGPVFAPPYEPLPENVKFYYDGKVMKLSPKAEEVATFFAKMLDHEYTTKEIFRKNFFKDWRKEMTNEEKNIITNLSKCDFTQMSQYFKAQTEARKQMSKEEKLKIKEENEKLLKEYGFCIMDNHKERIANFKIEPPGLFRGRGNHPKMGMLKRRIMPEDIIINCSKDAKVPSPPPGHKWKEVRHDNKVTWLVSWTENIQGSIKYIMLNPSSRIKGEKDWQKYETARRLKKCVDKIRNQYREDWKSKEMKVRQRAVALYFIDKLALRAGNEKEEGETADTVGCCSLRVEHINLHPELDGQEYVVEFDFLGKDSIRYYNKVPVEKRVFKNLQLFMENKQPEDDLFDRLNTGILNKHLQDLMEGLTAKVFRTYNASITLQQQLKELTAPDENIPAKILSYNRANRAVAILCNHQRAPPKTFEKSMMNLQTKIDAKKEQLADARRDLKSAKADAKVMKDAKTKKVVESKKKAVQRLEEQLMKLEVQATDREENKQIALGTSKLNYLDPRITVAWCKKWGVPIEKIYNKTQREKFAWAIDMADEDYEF

[2] = tested on: HL-60; experiment: Cell cycle arrest in human HL60 cells assessed as accumulation at G2/M phase at 25 uM incubated for 24 hrs by flow cytometry (reference value: 19.62 +/- 0.96%); assay type: functional
[3] = tested on: HL-60; experiment: Cell cycle arrest in human HL60 cells assessed as accumulation at G1 phase at 25 uM incubated for 72 hrs by flow cytometry (reference value: 47.02 +/- 6.19%); assay type: functional
[4] = tested on: HL-60; experiment: Cell cycle arrest in human HL60 cells assessed as accumulation at G1 phase at 5 uM incubated for 48 hrs by flow cytometry (reference value: 38.29 +/- 0.22%); assay type: functional
[5] = tested on: HL-60; experiment: Cell cycle arrest in human HL60 cells assessed as accumulation at G2/M phase at 15 uM incubated for 48 hrs by flow cytometry (reference value: 16.42 +/- 1.03%); assay type: functional
[6] = tested on: HL-60; experiment: Cell cycle arrest in human HL60 cells assessed as accumulation at G2/M phase at 5 uM incubated for 72 hrs by flow cytometry (reference value: 12.68 +/- 3.21%); assay type: functional
[7] = tested on: HL-60; experiment: Cell cycle arrest in human HL60 cells assessed as accumulation at G1 phase at 15 uM incubated for 24 hrs by flow cytometry (reference value: 35.96 +/- 1.63%); assay type: functional
[8] = molecular target: T1, DNA topoisomerase 1 (Homo sapiens); experiment: Inhibition of human topoisomerase 1 assessed as reduction in pBR322 DNA relaxation of relaxation at 60 uM by DNA unwinding assay
[9] = tested on: HL-60; experiment: Antiproliferative activity against human HL60 cells assessed as cell number at 5 uM incubated for 48 hrs by Coulter counting method; assay type: functional
Procedure, shortened: (§1)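 HL-60 cells in RPMI with 10% heat-inactivated FCS, antibiotics and amphotericin, 37 °C, 5% CO2, seeded in 60 mm dishes. Compound added at 5, 15 or 25 µM for 24, 48 or 72 h. Absolute cell counts taken by Coulter counter and expressed as percentage of untreated control. Mean ± SD of at least three independent experiments; one-way ANOVA with Tukey test, p < 0.05.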

[10] = tested on: HL-60; experiment: Cell cycle arrest in human HL60 cells assessed as accumulation at G2/M phase at 15 uM incubated for 24 hrs by flow cytometry (reference value: 19.62 +/- 0.96%); assay type: functional
[11] = tested on: HL-60; experiment: Cell cycle arrest in human HL60 cells assessed as accumulation at G2/M phase at 5 uM incubated for 48 hrs by flow cytometry (reference value: 16.42 +/- 1.03%); assay type: functional
[12] = tested on: HL-60; experiment: Antiproliferative activity against human HL60 cells assessed as cell number at 15 uM incubated for 72 hrs by Coulter counting method; assay type: functional; procedure, shortened: as §1
[13] = tested on: HL-60; experiment: Induction of apoptosis in human HL60 cells at 5 to 25 uM incubated for 48 hrs by AnnexinV/propidium iodide staining method; assay type: functional, cell-based
Procedure, shortened: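 HL-60 cells (1.5 × 10^5) were treated at 5–25 µM for 24, 48 or 72 h and harvested. They were stained with Annexin V-FITC for 10 min in HEPES/CaCl2/NaCl binding buffer, washed, briefly stained with PI (1 mg/mL) and analysed by flow cytometry for apoptosis and necrosis. Mean ± SD, n ≥ 3.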

[14] = tested on: Nucleic Acid; experiment: Binding affinity to calf thymus DNA increase in DNA viscosity at 12 to 60 uM by viscosimetric titration assay; assay type: nucleic-acid assay; settings: Bos taurus
Procedure, shortened: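 Relative viscosity of ctDNA (3.11 × 10^-8 M) with compound at 12–60 × 10^-6 M was measured by automated microviscometry in a 1.6 mm capillary at 25 °C, in 10 mM Tris, pH 7.4. Solution density was also measured.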

[15] = tested on: HL-60; experiment: Induction of mitochondrial membrane dissipation in human HL60 cells at 5 to 25 uM incubated for 24 to 72 hrs by FACS assay; assay type: functional
Procedure, shortened: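 HL-60 cells (5 × 10^5) were treated 24, 48 or 72 h, washed in HBSS and loaded with TMRE for 20 min at 37 °C in the dark. TMRE fluorescence in FL2 was read by flow cytometry, with 1 × 10^4 gated cells per sample. Result is the percentage of cells with decreased fluorescence (dissipated MMP). Mean ± SD, n ≥ 3.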

[16] = tested on: Nucleic Acid; experiment: Binding affinity to calf thymus DNA assessed as hypochromacity at 12.8 uM by UV-visible absorption spectroscopy; settings: Bos taurus
[17] = tested on: HL-60; experiment: Cell cycle arrest in human HL60 cells assessed as accumulation at G2/M phase at 25 uM incubated for 72 hrs by flow cytometry (reference value: 12.68 +/- 3.21%); assay type: functional
[18] = tested on: HL-60; experiment: Antiproliferative activity against human HL60 cells assessed as cell number at 25 uM incubated for 72 hrs by Coulter counting method; assay type: functional; procedure, shortened: as §1
[19] = tested on: HL-60; experiment: Cell cycle arrest in human HL60 cells assessed as accumulation at G1 phase at 25 uM incubated for 24 hrs by flow cytometry (reference value: 35.96 +/- 1.63%); assay type: functional
[20] = tested on: HL-60; experiment: Antiproliferative activity against human HL60 cells assessed as cell number at 25 uM incubated for 48 hrs by Coulter counting method; assay type: functional; procedure, shortened: as §1
[21] = tested on: HL-60; experiment: Cell cycle arrest in human HL60 cells assessed as accumulation at S phase at 5 uM incubated for 72 hrs by flow cytometry (reference value: 40.30 +/- 3.15%); assay type: functional
[22] = tested on: HL-60; experiment: Cell cycle arrest in human HL60 cells assessed as accumulation at S phase at 15 uM incubated for 72 hrs by flow cytometry (reference value: 40.30 +/- 3.15%); assay type: functional

Activity [1]	Topoisomerase 1 inhibition (active/inactive) [8]	Activity [14]	Activity [16] [%]	SMILES	Activity [2]	Activity [3]	Activity [4]	Activity [5]	Activity [6]	Activity [7]	Activity [9] [%]	Activity [10]	Activity [11]	Activity [12] [%]	Activity [13]	Activity [15]	Activity [17]	Activity [18] [%]	Activity [19]	Activity [20] [%]	further results
Active	Active	Active	23	CCNC(=N)Nc1ccc2cc3ccc(NC(=N)NCC)cc3nc2c1.Cl.Cl.O	inactive	inactive	inactive	inactive	inactive	inactive	78.56	inactive	inactive	84.97	inactive	inactive	inactive	94.84	inactive	86.85	Activity [21]: inactive; Activity [22]: inactive
Active	Active	Active	42	CCCCCCNC(=N)Nc1ccc2cc3ccc(NC(=N)NCCCCCC)cc3nc2c1.Cl.Cl.O	10.37%	73.59%	45.1%	8.11%	7.47%	41.77%	72.18	11.65%	11.36%	33.13	Active	70%	3.91%	20.46	51.52%	40.67	Activity [21]: 43.6%; Activity [22]: 23.84%
